Consider 24 compounds from ChEMBL document CHEMBL1153029, “In vitro and in vivo studies of 6,8-(diaryl)imidazo[1,2-a]pyrazin-3(7H)-ones as new antioxidants” (Bioorg Med Chem, 2009).

Series [1] in a line: Antioxidant activity assessed as chemical oxidative degradation into N-(5-(4-hydroxyphenyl)-3-(4-methoxyphenyl)pyrazin-2-yl)acetamide at 1000 uM after 19 hrs by HPLC. It counts as functional. In a few lines: (§1)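 Aerobic oxidation of imidazopyrazinone (10^-3 M) with internal standard (5 × 10^-4 M) in 90:10:0.1 CH2Cl2/isopropanol/DEA. Sealed vial under white light at 23 °C for 19 h. Products quantified by HPLC against calibration curves, detection at 280 nm.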

The subject of series [2] is Hamster. Kind of series: Antioxidant activity against microvascular damage in hamster model of cheek pouch submitted to ischemia/reperfusion assessed as inhibition of leaky sites at 3 mg/kg treated by gavage route 30 mins before anesthesia measured after 30 mins of reperfusion by FITC-dextran based microscopy. It counts as functional. The settings on record: Cricetinae, po. In a few lines: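 Hamsters anesthetized, kept on a-chloralose (100 mg/kg) via the femoral vein, femoral artery cannulated for blood pressure, body temperature 37.5 °C. Compound at 3 mg/kg or solvent given by gavage in 0.2 ml, 3 animals per group. FITC-dextran (150,000 Da) given i.v. at 25 mg/100 g. Cuff ischemia of everted pouch. Leaky sites counted; % inhibition = [1 − mean treated/mean control] × 100.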

Series [3] can be described thus: Antioxidant activity assessed as chemical oxidative degradation into N-(5-(4-hydroxyphenyl)-3-(4-(trifluoromethyl)phenyl)pyrazin-2-yl)acetamide at 1000 uM after 19 hrs by HPLC. It counts as functional. In a few lines: as §1
Series [4] is described as follows: Antioxidant activity assessed as chemical oxidative degradation into 4-(5-amino-6-(4-(trifluoromethyl)phenyl)pyrazin-2-yl)phenol at 1000 uM after 19 hrs by HPLC. It counts as functional. In a few lines:
as §1

Series [5] in a line: Antioxidant activity assessed as chemical oxidative degradation into N-(3-(4-fluorophenyl)-5-(4-hydroxyphenyl)pyrazin-2-yl)acetamide at 1000 uM after 19 hrs by HPLC. Format: functional. In a few lines:
as §1

A short description of series [6]: Antioxidant activity assessed as chemical oxidative degradation into 4-(5-amino-6-(4-fluorophenyl)pyrazin-2-yl)phenol at 1000 uM after 19 hrs by HPLC. Format: functional. In a few lines:
as §1

The nature of series [7]: Antioxidant activity assessed as chemical oxidative degradation into N-(3,5-bis(4-hydroxyphenyl)pyrazin-2-yl)acetamide at 1000 uM after 19 hrs by HPLC. It counts as functional. In a few lines:
as §1

Series [8] is described as follows: Antioxidant activity assessed as chemical oxidative degradation into 4-(5-amino-6-(4-methoxyphenyl)pyrazin-2-yl)phenol at 1000 uM after 19 hrs by HPLC. It counts as functional. In a few lines: as §1
Series [9] in a line: Antioxidant activity assessed as chemical oxidative degradation into 4-(5-amino-6-(4-(dimethylamino)phenyl)pyrazin-2-yl)phenol at 1000 uM after 19 hrs by HPLC. It counts as functional. In a few lines: as §1
The nature of series [10]: Antioxidant activity assessed as chemical oxidative degradation into 1-(4-(3-amino-6-(4-hydroxyphenyl)pyrazin-2-yl)phenyl)ethanone at 1000 uM after 19 hrs by HPLC. It counts as functional. In a few lines: as §1
Series [11] in a line: Antioxidant activity assessed as chemical oxidative degradation into 4-(5-amino-6-phenylpyrazin-2-yl)phenol at 1000 uM after 19 hrs by HPLC. Format: functional. In a few lines: as §1
A short description of series [12]: Stability at pH 7.4 at 80 uM during 1 day by HPLC in presence of linoleic acid and azo-bis-isobutyronitrile. Format: physicochemical. The conditions noted are these: buffer, pH 7.4, 24 h.
The nature of series [13]: Antioxidant activity assessed as chemical oxidative degradation into N-(5-(4-hydroxyphenyl)pyrazin-2-yl)benzamide at 80 uM after 18 hrs by HPLC. Format: functional. In a few lines: (§2)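 Imidazopyrazinone mixed 1:1 with standard (8 × 10^-5 M) in 96:4 ACN–EtOH. Kept in the dark at 37 °C and sampled by HPLC hourly for 18 h.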
Series [14] is described as follows: Antioxidant activity assessed as chemical oxidative degradation into 4-(5-aminopyrazin-2-yl)phenol at 80 uM after 18 hrs by HPLC. It counts as functional. In a few lines: as §2
Series [15] in a line: Antioxidant activity assessed as chemical oxidative degradation into 4-(5-aminopyrazin-2-yl)phenol at 80 uM after 18 hrs by HPLC in presence of azo-bis-isobutyronitrile. It counts as functional.
The nature of series [16]: Antioxidant activity assessed as chemical oxidative degradation into N-(5-(4-hydroxyphenyl)pyrazin-2-yl)benzamide at 80 uM after 18 hrs by HPLC in presence of azo-bis-isobutyronitrile. Format: functional.
The nature of series [17]: Antioxidant activity assessed as chemical oxidative degradation into N-(5-(4-hydroxyphenyl)pyrazin-2-yl)benzamide at 80 uM by HPLC in presence of linoleic acid. It counts as functional.
A short description of series [18]: Antioxidant activity assessed as chemical oxidative degradation into 4-(5-aminopyrazin-2-yl)phenol at 80 uM by HPLC in presence of linoleic acid. It counts as functional.
A short description of series [19]: Antioxidant activity assessed as time required for chemical oxidative degradation of compound at 80 uM by HPLC in presence of linoleic acid. Format: functional.
The nature of series [20]: Antioxidant activity assessed as chemical oxidative degradation into benzoic acid at 80 uM by HPLC in presence of linoleic acid. Format: functional.
Series [21] can be described thus: Antioxidant activity assessed as time required for chemical oxidative degradation of compound at 80 uM by HPLC in presence of azo-bis-isobutyronitrile. It counts as functional.
Series [22] in a line: Antioxidant activity assessed as chemical oxidative degradation into N-(5-(4-hydroxyphenyl)pyrazin-2-yl)benzamide at 80 uM by HPLC in presence of linoleic acid and azo-bis-isobutyronitrile. It counts as functional.
The nature of series [23]: Antioxidant activity assessed as chemical oxidative degradation into 4-(5-aminopyrazin-2-yl)phenol at 80 uM by HPLC in presence of linoleic acid and azo-bis-isobutyronitrile. Format: functional.
A short description of series [24]: Antioxidant activity assessed as chemical oxidative degradation into benzoic acid at 80 uM by HPLC in presence of linoleic acid and azo-bis-isobutyronitrile. It counts as functional.
Series [25] can be described thus: Antioxidant activity assessed as chemical oxidative degradation into N-(3-(4-(dimethylamino)phenyl)-5-(4-hydroxyphenyl)pyrazin-2-yl)acetamide at 1000 uM after 19 hrs by HPLC. It counts as functional. In a few lines:
as §1

A short description of series [26]: Chemical stability after 19 hrs. Format: physicochemical. In a few lines:
as §1

Series [27] can be described thus: Antioxidant activity assessed as chemical oxidative degradation into N-(5-(4-hydroxyphenyl)-3-phenylpyrazin-2-yl)acetamide at 1000 uM after 19 hrs by HPLC. Format: functional. In a few lines: as §1
A short description of series [28]: Antioxidant activity assessed as chemical oxidative degradation into N-(3-(4-acetylphenyl)-5-(4-hydroxyphenyl)pyrazin-2-yl)acetamide at 1000 uM after 19 hrs by HPLC. Format: functional. In a few lines: as §1
Series [29] in a line: Antioxidant activity assessed as chemical oxidative degradation into 4,4'-(3-aminopyrazine-2,6-diyl)diphenol at 1000 uM after 19 hrs by HPLC. Format: functional. In a few lines:
as §1

Molecules are shown by their SMILES. Some results are limits rather than exact numbers.

Turning to `COc1ccc(-c2nc(-c3ccc(O)cc3)cnc2NC(C)=O)cc1`, the Activity in series [1] was found to be 21%.

With `Cc1nc2c(-c3ccc(C(F)(F)F)cc3)[nH]c(-c3ccc(O)cc3)cn-2c1=O`, the inhibition in vivo at 3 mg/kg in series [2] was 17%. For the compound `COc1cc(C(C)=O)ccc1O` [APOCYNIN], the inhibition in vivo at 3 mg/kg in series [2] stood at 40%. Turning to `CC(=O)Nc1ncc(-c2ccc(O)cc2)nc1-c1ccc(C(F)(F)F)cc1`, the Activity in series [3] is 16%. Regarding `Cc1nc2c(-c3ccc(O)cc3)[nH]c(-c3ccc(O)cc3)cn-2c1=O`, in series [2], the inhibition in vivo at 3 mg/kg is 40%. Take `Cc1nc2c(-c3ccc(N(C)C)cc3)[nH]c(-c3ccc(O)cc3)cn-2c1=O`: in series [2], the inhibition in vivo at 3 mg/kg turned out to be 21%.

With `Nc1ncc(-c2ccc(O)cc2)nc1-c1ccc(C(F)(F)F)cc1`, the Activity in [4] turned out to be 78%. Besides, the inhibition in vivo at 3 mg/kg in series [2] stood at 14%.

Take `Cc1nc2c(-c3ccc(F)cc3)[nH]c(-c3ccc(O)cc3)cn-2c1=O`: the inhibition in vivo at 3 mg/kg in series [2] was determined as 34%. As to `CC(=O)Nc1ncc(-c2ccc(O)cc2)nc1-c1ccc(F)cc1`, the Activity in [5] was found to be 17%. With `Nc1ncc(-c2ccc(O)cc2)nc1-c1ccc(F)cc1`, the Activity in series [6] came out at 76%. Also, the inhibition in vivo at 3 mg/kg in [2] amounted to 42%. With `CC(=O)Nc1ncc(-c2ccc(O)cc2)nc1-c1ccc(O)cc1`, the Activity in series [7] came to 16%. Take `COc1ccc(-c2nc(-c3ccc(O)cc3)cnc2N)cc1`: in series [8], the Activity was found to be 71%. In addition, in series [2], the inhibition in vivo at 3 mg/kg turned out to be 10%. Regarding `CN(C)c1ccc(-c2nc(-c3ccc(O)cc3)cnc2N)cc1`, the Activity in series [9] amounted to 68%. The inhibition in vivo at 3 mg/kg in [2] stood at 50%. Turning to `CC(=O)c1ccc(-c2nc(-c3ccc(O)cc3)cnc2N)cc1`, the Activity in series [10] came to 67%.

For the compound `Nc1ncc(-c2ccc(O)cc2)nc1-c1ccccc1`, in series [11], the Activity came to 66%. Besides, the inhibition in vivo at 3 mg/kg in series [2] was determined as 18%.

Regarding `O=C(Nc1cnc(-c2ccc(O)cc2)cn1)c1ccccc1`, the Stability entry in series [12] is “Stable”. In the case of `O=C(O)c1ccccc1` [BENZOIC ACID], the Stability entry in series [12] is on record as “Stable”. As for `Oc1ccc(-c2cn3c(O)c(-c4ccccc4)nc3cn2)cc1`, the Activity in series [13] is less than 5%; in [14] it was 9%; in series [15], 44%; in series [16], 26%; in series [17], 66%; in [18] it was 30%. For the same compound, the Activity in series [19] is less than 6 h; in series [20], 27%; in series [21], 5 h; in series [22], 57%; in series [23] it was 40%; in series [24], 33%. As to `CC(=O)Nc1ncc(-c2ccc(O)cc2)nc1-c1ccc(N(C)C)cc1`, the Activity in series [25] was found to be 18%.

With `COc1ccc(-c2[nH]c(-c3ccc(O)cc3)cn3c(=O)c(C)nc2-3)cc1`, in [2], the inhibition in vivo at 3 mg/kg was determined as 44%.

For `CC(=O)Nc1ncc(-c2ccc(O)cc2)nc1-c1ccccc1`, the Stability result in series [26] is listed as “Stable”. Besides, in series [27], the Activity stood at 15%. For the compound `CC(=O)Nc1ncc(-c2ccc(O)cc2)nc1-c1ccc(C(C)=O)cc1`, the Activity in [28] is 22%. Turning to `Cc1nc2c(-c3ccccc3)[nH]c(-c3ccc(O)cc3)cn-2c1=O`, the inhibition in vivo at 3 mg/kg in series [2] worked out at 12%.

For `Nc1ncc(-c2ccc(O)cc2)nc1-c1ccc(O)cc1`, in series [29], the Activity is 77%. In addition, in series [2], the inhibition in vivo at 3 mg/kg stood at 29%.
